Measurements: publication PMC6990463 (Cellular physiology and biochemistry : international …, 2019)
Peptide text beside a SMILES is read from it. * marks the point of attachment. Cbz = O=C(OCc1ccccc1)*; CH2F = FC*

Tests used:
[1] = test system: LC3-II; assay: Western blotting for LC3 in WM266–4 cells; format: cell-based, human
Outline: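 1 × 10^6 cells seeded (WM266–4 in E-MEM, M14 in RPMI-1640; + 10% FBS) in 6 cm plates. Test compound at various doses and times; controls rapamycin 10 μM + chloroquine 5 μM, staurosporine 1 μM. Lysates blotted with polyclonal LC3 A/B antibody (1:1000); bands normalised to β-actin, as fold of untreated; n=3.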

[2] = test system: cleaved lamin A/C; assay: Western blotting for Lamin A/C in WM266–4 cells; format: cell-based, human; conditions: LY294002 10 μM, 2155–14 100 μM
Outline: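 WM266–4 cells (1 × 10^6, E-MEM + 10% FBS, 6 cm plates) pre-treated after 24 h with caspase inhibitors for 3 h or autophagy inhibitors (LY294002 10 μM, hydroxychloroquine) for 1 h. Test compound given at various doses and times, with or without inhibitors; controls staurosporine 1 μM, rapamycin 10 μM + chloroquine 5 μM. Lysates blotted with polyclonal lamin A/C antibody (1:1000).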

[3] = test system: WM266–4; assay: Cell viability assay; format: cell-based, human; conditions: for WM266–4 viability, inhibitor alone: 50 μM inhibitor, 72 h
[4] = test system: sXBP1; assay: ER stress assay; format: cell-based, human; conditions: 60 μM STF-83010 pre-treatment 3 h
Outline: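 WM266–4 cells (0.2 × 10^6, E-MEM + 10% FBS, 24-well) pre-treated 24 h after seeding with 60 μM STF-83010 or vehicle for 3 h. RNA extracted with TRI reagent; amplified products run on 2% agarose with GelGreen and quantified. sXBP-1 expressed as % of total XBP-1 (sXBP-1 + XBP-1).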

[5] = test system: metastatic melanoma; conditions: BRAF-mutant metastatic melanoma; cited from earlier work
[6] = test system: PC-3 cells; conditions: read-out: IC50, apoptotic cell death of PC-3 cells; cited from earlier work
[7] = test system: WM266–4 cells; assay: Annexin V flow cytometry assay; format: cell-based, human; conditions: 4 h, staurosporine 1 μM
Outline: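 WM266–4 cells (1,000,000/flask, EMEM + 10% FBS + 1% pen/strep) adhered overnight. 24 h after plating, optional 2 h pre-treatment with Z-VAD-FMK 10 μM. Test compound 100 μM or staurosporine 1 μM (control) for 4, 24 and 48 h. Adherent plus floating cells pooled, Annexin V-FITC stained, and viable, necrotic, early and late apoptotic cells counted by flow cytometry.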

[8] = test system: SKMEL2; assay: Cell viability assay; format: cell-based; conditions: Homo sapiens, SK-MEL-2, 72 h, read-out: IC50, viability SKMEL2 (M)
Outline: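 Cells plated in 384-well format. Test compound as a 10-point 1:3 dilution series prepared from 300 μM; dabrafenib as assay control. Incubated 72 h at 37 °C, 5% CO2. CellTiter-Glo added for 15 min at room temperature; luminescence read. Viability normalised to media-only (0%) and DMSO-treated cells (100%). S/B, CV and Z′ computed per plate.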

[9] = test system: M14; assay: Cell viability assay; format: cell-based; conditions: Homo sapiens, M14, 72 h, read-out: IC50, viability M14 (M)
[10] = test system: SKMEL28; conditions: read-out: IC50, viability SKMEL28; V600E BRAF/R24C CDK4 primary; cited from earlier work
[11] = test system: WM115; assay: Cell viability assay; format: cell-based; conditions: Homo sapiens, WM-115, 72 h, read-out: IC50, viability WM115 (F)

## O=c1cc(N2CCOCC2)oc2c(-c3ccccc3)cccc12 [LY294002]
[1]; LY294002 10 μM alone
  LC3-II levels, fold of untreated control: 20 fold
[1]; combination of LY294002 10 μM and 2155–14 100 μM
  LC3-II levels, fold of untreated control: ~ 40 fold
[2]
  effect of pre-treatment on cleaved lamin A/C levels in cells treated with 2155–14: no effect

## CC(C)[C@H](NC(=O)OCc1ccccc1)C(=O)N[C@H](C=O)Cc1ccccc1 [MDL-28170] (Cbz-Val-Phe-aldehyde)
[3]; caspase inhibitors 10 μM, calpain inhibitors 25 μM, 2155–14 100 μM
  WM266–4 viability 24 h after addition of 2155–14, inhibitor pre-incubation: further decreased cell viability

## O=S(=O)(N=Cc1c(O)ccc2ccccc12)c1cccs1 [STF-83010]
[4]
  effect on sXBP1 formation by 2155–14: inhibited

## CC(C)(C)c1nc(-c2cccc(NS(=O)(=O)c3c(F)cccc3F)c2F)c(-c2ccnc(N)n2)s1 [dabrafenib]
[5]
  median progression-free survival (PFS): 6.9 months

## O=c1c(O)c(-c2ccc(O)c(O)c2)oc2cc(O)cc(O)c12 [quercetin]
[6]
  IC50: 100 µM

## CN[C@@H]1C[C@H]2O[C@@](C)([C@@H]1OC)n1c3ccccc3c3c4c(c5c6ccccc6n2c5c31)C(=O)NC4 [staurosporine]
[7]
  apoptosis detection: apoptosis was detected

## CCCS(=O)(=O)Nc1ccc(F)c(C(=O)c2c[nH]c3ncc(-c4ccc(Cl)cc4)cc23)c1F [vemurafenib]
[8]
  IC50: 1.4e-06 ± 7e-07 M
[9]
  IC50: 1e-06 ± 2e-07 M
[3]; Homo sapiens, WM 266-4, 72 h, read-out: IC50, viability WM266–4 (F)
  IC50: 3 ± 0.4 µM
[10]
  IC50: 4.6 µM
[11]
  IC50: 5 ± 0.9 µM
[5]
  median progression-free survival (PFS): 6.9 months

## Cbz-Val-Ala-Asp-CH2F
[3]
  WM266–4 viability, inhibitor alone: completely inhibited cell viability

## Z-IETD-FMK: selective caspase 8 inhibitor
[3]
  WM266–4 viability, inhibitor alone: completely inhibited cell viability
[3]; 48 h, 2155–14 100 μM, caspase inhibitors 10 μM, calpain inhibitor 25 μM
  WM266–4 cells viable, 2155–14 in combination with inhibitor: 25%
